These results are taken from ChEMBL document CHEMBL1126681, “Novel acyclonucleotides: synthesis and antiviral activity of alkenylphosphonic acid derivatives of purines and a pyrimidine” (J Med Chem, 1993).

What is called IC50 is the concentration that inhibits the measured activity by half. A high value points to lower potency. The pKa is the pH at which an ionisable group is half protonated.

Converted amounts (≈) assume the structure as drawn. The source made the active and inactive calls. The rule behind the calls is not given here.

Data set [1] concerns Visna-maedi virus. The experiment in a line: Compound was evaluated for anti-retrovirus activity against Visna virus (K184) strain in infected sheep choroid plexus cells; Not active. In kind it is functional, organism-based.
In data set [2] the test system is Human alphaherpesvirus 3. Kind of data set: Compound was evaluated for anti-herpesvirus activity against Varicella Zoster virus (Ellen) strain. Type of data set: functional, organism-based. A digest of the protocol: (§1)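 Plaque-reduction assay in human fibroblast (MRC-5) cells infected with virus. IC50 is the compound concentration that halves the plaque count.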

Data set [3] relates to Human immunodeficiency virus 1. Kind of data set: Compound was evaluated for anti-retrovirus activity against HIV-1 (D34) Diagen strain. Type of data set: functional, organism-based.
Data set [4] has as its system Human alphaherpesvirus 1. The experiment in a line: Compound was evaluated for anti-herpesvirus activity against Herpes simplex virus-1 (SC16) strain. In kind it is functional, organism-based.
Data set [5] concerns Human alphaherpesvirus 2. Kind of data set: Compound was evaluated for anti-herpesvirus activity against Herpes simplex virus-2 (MS) strain. Type of data set: functional, organism-based. Put shortly: as §1
Data set [6] relates to Cytomegalovirus. The experiment in a line: Compound was evaluated for anti-herpesvirus activity against Cytomegalovirus (AD169) strain plaques in infected human fibroblast (MRC-5) cells. The settings on record: Human betaherpesvirus 5, MRC5. In kind it is functional, organism-based. A digest of the protocol:
as §1

Data set [7] deals with Visna-maedi virus. Kind of data set: Compound was evaluated for anti-retrovirus activity against Visna virus (K184) strain in infected sheep choroid plexus cells. In kind it is functional. Put shortly: (§2)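 Infected sheep choroid plexus (SCP) cells. MIC is the lowest concentration that completely prevents virus cytopathic effect.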
Data set [8] deals with MRC5. The experiment in a line: Compound was evaluated for the inhibition of cell replication of human fibroblast (MRC-5) cells. In kind it is functional. To be noted: read-out: CD50 (the source's name). Put shortly:
(§3)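 Cytotoxicity in uninfected cells, measured as inhibition of DNA synthesis by [3H]thymidine incorporation. CD50 is the concentration giving 50% inhibition of cell replication.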

A short description of data set [9]: Compound was evaluated for the inhibition of cell replication sheep choroid plexus (SCP) cells. The settings on record: Ovis aries; read-out: CD50 (the source's name). In kind it is functional. Put shortly:
as §3

Data set [10] is described as follows: Compound was evaluated for the inhibition of cell replication human peripheral blood lymphocytes (PBL's). In kind it is functional. The settings on record: read-out: CD50 (the source's name). Put shortly: as §3
The test system of data set [11] is Visna-maedi virus. The experiment in a line: Compound was evaluated for anti-retrovirus activity against Visna virus (K184) strain in infected sheep choroid plexus cells. In kind it is functional. A digest of the protocol: as §2
A short description of data set [12]: Compound was evaluated for the inhibition of cell replication sheep choroid plexus (SCP) cells. The settings on record: Ovis aries; read-out: CD50 (the source's name). Type of data set: functional. Put shortly:
as §3

Data set [13] relates to MRC5. Kind of data set: Compound was evaluated for the inhibition of cell replication of human fibroblast (MRC-5) cells. In kind it is functional. The settings on record: read-out: CD50 (the source's name). Put shortly:
as §3

In data set [14] the test system is PBL. The experiment in a line: Compound was evaluated for the inhibition of cell replication human peripheral blood lymphocytes (PBL's). In kind it is functional. To be noted: read-out: CD50 (the source's name). A digest of the protocol:
as §3

The test system of data set [15] is Human alphaherpesvirus 1. Kind of data set: Compound was evaluated for anti-herpesvirus activity against Herpes simplex virus-1 (SC16) strain. Type of data set: functional, organism-based.
Data set [16] deals with Cytomegalovirus. Kind of data set: Compound was evaluated for anti-herpesvirus activity against Cytomegalovirus (AD169) strain plaques in infected human fibroblast (MRC-5) cells. The settings on record: Human betaherpesvirus 5, MRC5. Type of data set: functional, organism-based. A digest of the protocol: as §1
Data set [17] relates to Human alphaherpesvirus 3. The experiment in a line: Compound was evaluated for anti-herpesvirus activity against Varicella Zoster virus (Ellen) strain. Type of data set: functional, organism-based. A digest of the protocol: as §1
Data set [18] deals with Human alphaherpesvirus 2. The experiment in a line: Compound was evaluated for anti-herpesvirus activity against Herpes simplex virus-2 (MS) strain. Type of data set: functional, organism-based. Put shortly: as §1
A short description of data set [19]: Compound was evaluated for the inhibition of DNA synthesis in uninfected cells. In kind it is functional. The settings on record: read-out: CD50 (the source's name). A digest of the protocol:
as §3

Data set [20] in a line: Second dissociation constant was determined. In kind it is ADME.
Data set [21] has as its system Human alphaherpesvirus 1. The experiment in a line: Compound was evaluated for anti-herpesvirus activity against Herpes simplex virus-1 (SC16) strain; Not active. Type of data set: functional, organism-based.
Data set [22] has as its system Human alphaherpesvirus 2. Kind of data set: Compound was evaluated for anti-herpesvirus activity against Herpes simplex virus-2 (MS) strain; Not active. In kind it is functional, organism-based. Put shortly:
as §1

Data set [23] concerns Human alphaherpesvirus 3. The experiment in a line: Compound was evaluated for anti-herpesvirus activity against Varicella Zoster virus (Ellen) strain; Not active. Type of data set: functional, organism-based. Put shortly: as §1
Data set [24] deals with Human immunodeficiency virus 1. Kind of data set: Compound was evaluated for anti-retrovirus activity against HIV-1 (D34) Diagen strain; Not active. In kind it is functional, organism-based.
Data set [25] has as its system Cytomegalovirus. Kind of data set: Compound was evaluated for anti-herpesvirus activity against Cytomegalovirus (AD169) strain plaques in infected human fibroblast (MRC-5) cells; Not active. In kind it is functional, organism-based. Put shortly: as §1
In data set [26] the test system is Cytomegalovirus. The experiment in a line: Compound was evaluated for anti-herpes virus activity against Cytomegalovirus (AD169) strain plaques in infected human fibroblast (MRC-5) cells; Not active. Type of data set: functional, organism-based. Put shortly:
as §1

In the case of `Nc1ccn(OC(/C=C/P(=O)(O)O)CO)c(=O)n1` (stereo not drawn), the MIC entry in data set [1] is “inactive”.

Regarding `Nc1nc(O)c2ncn(OCC/C=C/P(=O)(O)O)c2n1`, the IC50 in data set [2] was < 10 µM; in [3], 0.1 µM; in [4], < 10 µM; in data set [5], < 10 µM; in data set [6], 0.53 µM. The MIC in data set [7] is < 0.01 µM. Also, the results for the CC50 in [8], in data set [9] and in data set [10] were 0.1 µM, 0.13 µM and 0.23 µM, respectively.

On to `Cc1cn([C@H]2C[C@H](N=[N+]=[N-])[C@@H](CO)O2)c(=O)[nH]c1=O` [ZIDOVUDINE], for which the MIC in data set [11] was 5.6 µM (≈ 1.5 µg/mL). Moreover, the CC50 in data set [12] was > 370 µM; in [13], 72 µM; in data set [14], 13 µM.

Turning to `Nc1nc2c(ncn2CC/C=C\P(=O)(O)O)c(=O)[nH]1`, the MIC entry in [1] was “inactive”.

As to `Nc1nc2c(ncn2COCCO)c(=O)[nH]1` [ACYCLOVIR], the IC50 in data set [15] worked out at 3.9 µM; in data set [16] it was 93 µM; in [17], 21 µM; in data set [18], 4.3 µM. In [13], the CC50 worked out at 355 µM.

As to `Nc1nc2c(ncn2CCOCP(=O)(O)O)c(=O)[nH]1` [GS-438], the CC50 in data set [19] was 8.6 µM. For the same molecule, the pKa in [20] came out at 6.5.

For `Nc1ncnc2c1ncn2CC/C=C/P(=O)(O)O`, the IC50 entry in data set [21], in data set [22], in [23], in data set [24] and in data set [25] was “Not Active” in each case. The same molecule showed an MIC in [7] of 20 µM (≈ 5.38 µg/mL). Further, the results for the CC50 in data set [8] and in data set [9] were 260 µM and 137 µM, respectively.

In the case of `Nc1ncnc2c1ncn2CC/C=C\P(=O)(O)O`, in data set [1], the MIC entry was “inactive”.

As to `Nc1nc(O)c2ncn(OC(/C=C/P(=O)(O)O)CO)c2n1` (stereo not drawn), the MIC entry in [1] was “inactive”. Also, the pKa in data set [20] (read-out: pKa E2) came out at 6.6.

As for `Nc1nc(O)c2ncn(OCC(/C=C/P(=O)(O)O)CO)c2n1` (stereo not drawn), the IC50 in data set [2] worked out at 15 µM; in data set [3], 8.9 µM; in data set [4], 295 µM; in data set [5] it was 177 µM; in data set [6], 44 µM. Moreover, the CC50 in data set [8] stood at 19 µM.

With `Nc1ncnc2c1ncn2OC(/C=C/P(=O)(O)O)CO` (stereo not drawn), the MIC result in data set [1] was “inactive”.

On to `Nc1nc(O)c2ncn(CC/C=C/P(=O)(O)O)c2n1`, for which the IC50 entry in data set [21] is “Not Active”; in [2] it was 190 µM; in data set [24] it was “Not Active”; in [5], 90 µM; in data set [6] it was 52 µM. The MIC in data set [7] stood at 0.35 µM (≈ 0.0998 µg/mL). The CC50 is 4.5 µM in [8] and 1.3 µM in data set [9].

With `Nc1nc(N)c2ncn(CC/C=C/P(=O)(O)O)c2n1`, the IC50 entry in data set [21] was “Not Active”; in data set [22] it was “Not Active”; in data set [3], 9.8 µM; in data set [23], “Not Active”; in [26] it was “Not Active”. The same molecule showed an MIC in data set [7] of 2.1 µM (≈ 0.597 µg/mL). In addition, the CC50 in [8] stood at 222 µM; in [9], 95 µM.

Turning to `Nc1ncnc2c1ncn2OCC/C=C/P(=O)(O)O`, the IC50 result is “Not Active” in [21]; “Not Active” in data set [22]; 10.2 µM in data set [3]; “Not Active” in [23]; “Not Active” in data set [25]. This molecule came in with an MIC in data set [7] of 82 µM (≈ 23.4 µg/mL). Also, the CC50 was determined as 330 µM in [8] and 130 µM in [10].

With `Nc1nc(O)c2ncn(CC(/C=C/P(=O)(O)O)CO)c2n1` (stereo not drawn), the IC50 in [2] is 17 µM; in data set [4] it was 60 µM; in data set [24], “Not Active”; in [5], 66 µM; in [6] it was < 9 µM. Also, the CC50 in data set [8] was 20 µM.

Consider `C=C(/C=C/P(=O)(O)O)Cn1cnc2c(O)nc(N)nc21`, for which the MIC result in [1] was “inactive”.

Take `Nc1ncnc2c1ncn2OCCOCP(=O)(O)O`: the IC50 result is “Not Active” in [21]; 280 µM in data set [2]; 0.24 µM in data set [3]; “Not Active” in data set [25]; 270 µM in data set [5]. Besides, the MIC in data set [7] was found to be 8 µM (≈ 2.31 µg/mL). In addition, the CC50 in data set [8] and in data set [9] was 173 µM throughout.

In the case of `Nc1ncnc2c1ncn2CC(/C=C/P(=O)(O)O)CO` (stereo not drawn), the IC50 is 16 µM in [2]; 137 µM in [4]; “Not Active” in data set [24]; 91 µM in [5]; 35 µM in [6]. In addition, the CC50 in data set [8] was 189 µM.

With `Nc1nc(O)c2ncn(OCC/C=C\P(=O)(O)O)c2n1`, the IC50 entry in data set [21] was “Not Active”; in data set [22] it was “Not Active”; in data set [23], “Not Active”; in [16], 178 µM; in data set [24], “Not Active”. Also, in data set [7], the MIC worked out at 0.1 µM (≈ 0.0301 µg/mL). The results for the CC50 in data set [8] and in data set [9] were 26 µM and 11.7 µM, respectively.
